According to ChEMBL document CHEMBL4406901, “Synthesis, 3D-structure and stability analyses of NRPa-308, a new promising anti-cancer agent” (Bioorg Med Chem Lett, 2019):

What was measured:
[1] = test system: MDA-MB-231; assay: Antiproliferative activity against human MDA-MB-231 cells expressing NRP1 assessed as cell viability measured after 48 hrs by MTT assay; type: functional, cell-based; details: MDA-MB-231, 48 h
[2] = test system: MDA-MB-231; assay: Antiproliferative activity against human MDA-MB-231 cells expressing NRP1 assessed as cell viability measured after 72 hrs by MTT assay; type: functional, cell-based; details: MDA-MB-231, 72 h
[3] = test system: BT-549; assay: Antiproliferative activity against human BT549 cells expressing NRP1 assessed as cell viability measured after 48 hrs by MTT assay; type: functional, cell-based; details: BT-549, 48 h
[4] = test system: BT-549; assay: Antiproliferative activity against human BT549 cells expressing NRP1 assessed as cell viability measured after 72 hrs by MTT assay; type: functional, cell-based; details: BT-549, 72 h
[5] = Chemical stability of compound in DMSO/aqueous buffer at 1 mg at pH 0.9 to 8.4 incubated at 25 degree C and measured upto 16 days by HPLC analysis; type: physicochemical; details: read-out: Stability
How it was run: (§1)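 Compound held in aqueous buffers at pH 0.9, 7.4 and 8.4 at 25 °C or 37 °C for up to 16 days; the chromatographic profile was followed by HPLC.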

[6] = Chemical stability of compound in DMSO/aqueous buffer at 1 mg at pH 0.9 to 8.4 incubated at 37 degree C and measured upto 16 days by HPLC analysis; type: physicochemical; details: read-out: Stability; how it was run: as §1
[7] = Retention time of compound in pH 0.91 at 1 mg incubated at 37 degree C by HPLC analysis; type: physicochemical; how it was run: as §1
[8] = Retention time of compound in pH 7.4 at 1 mg incubated at 37 degree C by HPLC analysis; type: physicochemical; how it was run: as §1
[9] = Retention time of compound at in pH 8.4 at 1 mg incubated at 37 degree C by HPLC analysis; type: physicochemical; how it was run: as §1
[10] = Retention time of compound at 1mg measured immediately by HPLC analysis; type: physicochemical
[11] = Drug uptake in human MDA-MB-231 cells at 2 uM incubated at 37 degree C measured after 3 days by HPLC analysis; type: ADME, cell-based; details: mda-mb-231, 72 h
How it was run: (§2)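 MDA-MB-231 or BT-549 breast cancer cells were cultured with […] of compound for three days at 37 °C. Supernatant was analysed by HPLC. Cells were then washed and lysed with methanol, and the intracellular compound was measured by quantitative HPLC dosage, giving mol per sample.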

[12] = Drug uptake in human BT549 cells at 2 uM incubated at 37 degree C measured after 3 days by HPLC analysis; type: ADME, cell-based; details: bt-549, 72 h; how it was run: as §2
[13] = Retention time of compound in human MDA-MB-231 cell lysates at 2 uM incubated at 37 degree C measured after 3 days by HPLC analysis; type: ADME, subcellular, Lysate; details: mda-mb-231, 72 h; how it was run: as §2
[14] = Retention time of compound in human BT549 cell lysates at 2 uM incubated at 37 degree C measured after 3 days by HPLC analysis; type: ADME, subcellular, Lysate; details: bt-549, 72 h; how it was run: as §2
[15] = Retention time of compound in human MDA-MB-231 cells at 2 uM incubated at 37 degree C measured after 3 days by HPLC analysis; type: ADME, cell-based; details: mda-mb-231, 72 h; how it was run: as §2
[16] = Retention time of compound in human BT549 cells at 2 uM incubated at 37 degree C measured after 3 days by HPLC analysis; type: ADME, cell-based; details: bt-549, 72 h; how it was run: as §2
[17] = test system: MDA-MB-231; assay: Antitumour activity against human MDA-MB-231 cells xenografted in nude mouse assessed as reduction in tumour growth at 50 mg/kg, po administered every 3 days for 20 days and measured 3 times a week by caliper method relative to control; details: MDA-MB-231, po, read-out: TGI

Row | IC50 [1] [µM] | IC50 [2] [nM] | IC50 [3] [nM] | IC50 [4] [nM] | remaining at 384 h [5] [%] | remaining at 384 h [6] [%] | Retention_time [7] [min] | Retention_time [8] [min] | Retention_time [9] [min] | Retention_time [10] [min] | Drug uptake [11] [nmol] | Drug uptake [12] [nmol] | Retention_time [13] [min] | Retention_time [14] [min] | Retention_time [15] [min] | Retention_time [16] [min] | Compound | inhibition in vivo at 50 mg/kg [17] [%]
1 | 4.9 | 200 | 2100 | 100 | 100 | 100 | 4.058 | 4.067 | 4.05 | 4.075 | 5.14 | 1.4 | 4.025 | 3.992 | 4.492 | 4.05 | CCOc1ccccc1NC(=O)c1ccc(C)c(S(=O)(=O)Nc2ccc(C)cc2)c1 | > 60
2 | 2.6 | 3700 | 2200 | 3500 | – | – | – | – | – | – | – | – | – | – | – | – | CCN(CC)CCNC(=O)c1c(C)[nH]c(/C=C2\C(=O)Nc3ccc(F)cc32)c1C [SUNITINIB] | –
